MIC and viability data for seven compounds are collected here from ChEMBL document CHEMBL4406852, “Combating fluconazole-resistant fungi with novel β-azole-phenylacetone derivatives” (Eur J Med Chem, 2019).

≈ marks a conversion by molar mass, not a printed value.

Data set [1] concerns Candida albicans. Briefly: Antifungal activity against fluconazole-resistant Candida albicans 17 assessed as reduction in fungal growth incubated for 24 hrs by serial dilution method. To be noted: Candida albicans, 17, 24 h. Type of data set: functional. The gist of the method: (§1)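 Fluconazole-resistant C. albicans clinical isolates (17# and CaR from AIDS patients; 632, 901, 904 from clinic) tested by CLSI broth dilution MIC in RPMI 1640 buffered to pH 7.0 with MOPS. Compounds dissolved in DMSO, serially diluted to final 0.03–16 or 0.125–64 μg/mL; inoculum 1–5 × 10^3 CFU/mL; 35 °C, 24 h. MIC = lowest concentration inhibiting visible growth; fluconazole and itraconazole as controls.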

For another data set, the system named is Candida tropicalis. The experiment in a line: Antifungal activity against Candida tropicalis GIM 2.183 assessed as reduction in fungal growth incubated for 24 hrs by serial dilution method. Type of data set: functional. Particulars: GIM 2.183, 24 h. The method in brief:
(§2)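 MIC by CLSI broth microdilution in RPMI 1640 buffered to pH 7.0 with MOPS. Compounds dissolved in DMSO and serially diluted to final 0.03–16 or 0.125–64 µg/mL. Inoculum 1–5 × 10^3 CFU/mL. Incubation 35 °C, 24 h. Drug-free growth and fungus-free blank controls. MIC is the lowest concentration preventing visible growth.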

Data set [2] concerns Candida albicans. The experiment in a line: Antifungal activity against fluconazole-resistant Candida albicans 901 assessed as reduction in fungal growth incubated for 24 hrs by serial dilution method. The format is functional. Particulars: Candida albicans, 901, 24 h. The method in brief: as §1
The test system of data set [3] is Candida albicans. Briefly: Antifungal activity against Candida albicans GIM 2.194 assessed as reduction in fungal growth incubated for 24 hrs by serial dilution method. Type of data set: functional. Particulars: GIM 2.194, 24 h. The method in brief: as §2
In the next data set the test system is Candida parapsilosis. The experiment in a line: Antifungal activity against Candida parapsilosis GIM 2.190 assessed as reduction in fungal growth incubated for 24 hrs by serial dilution method. The format is functional. To be noted: Lodderomyces parapsilosis, GIM 2.190, 24 h. The gist of the method: as §2
In a further data set the test system is Nakaseomyces glabratus. Briefly: Antifungal activity against Candida glabrata assessed as reduction in fungal growth incubated for 24 hrs by serial dilution method. The format is functional. The gist of the method:
as §2

In data set [4] the test system is Candida albicans. The experiment in a line: Antifungal activity against Candida albicans SC5314 assessed as reduction in fungal growth incubated for 24 hrs by serial dilution method. The format is functional. To be noted: SC5314, 24 h. The gist of the method: as §2
Data set [5] deals with Candida albicans. Briefly: Antifungal activity against fluconazole-resistant Candida albicans 632 assessed as reduction in fungal growth incubated for 24 hrs by serial dilution method. Type of data set: functional. Particulars: Candida albicans, 632, 24 h. The gist of the method:
as §1

The test system of data set [6] is Candida albicans. Briefly: Antifungal activity against fluconazole-resistant Candida albicans CaR assessed as reduction in fungal growth incubated for 24 hrs by serial dilution method. Type of data set: functional. The method in brief: as §1
The subject of data set [7] is Candida albicans. The experiment in a line: Antifungal activity against fluconazole-resistant Candida albicans 904 assessed as reduction in fungal growth incubated for 24 hrs by serial dilution method. To be noted: Candida albicans, 904, 24 h. The format is functional. The gist of the method: as §1
Data set [8] is described as follows: Cytotoxicity against human A549 cells assessed as cell survival at 2 uM/l incubated for 24 hrs by MTT assay relative to control. The format is cell-based. To be noted: read-out: Activity. The gist of the method: (§3)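 A549 cells were seeded at 3000 per well in RPMI 1640 and held 16 h at 37 °C, 5% CO2. Medium was then replaced with medium holding DMSO-dissolved compound at final 0.08, 0.4, 2.0 or 10 µM/L and incubated 24 h. MTT was added for 4 h and absorbance read at 490 nm to give survival.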
In general terms: Tetrazolium dyes change colour on reduction, which living cells bring about.

A short description of data set [9]: Cytotoxicity against human A549 cells assessed as cell survival at 10 uM/l incubated for 24 hrs by MTT assay relative to control. The format is cell-based. To be noted: read-out: Activity. The gist of the method:
as §3

Data set [10] in a line: Cytotoxicity against human A549 cells assessed as cell survival at 0.4 uM/l incubated for 24 hrs by MTT assay relative to control. Type of data set: cell-based. To be noted: read-out: Activity. The gist of the method:
as §3

The nature of data set [11]: Cytotoxicity against human A549 cells assessed as cell survival at 0.08 uM/l incubated for 24 hrs by MTT assay relative to control. The format is cell-based. Particulars: read-out: Activity. The gist of the method:
as §3

What is called MIC is the lowest concentration that inhibits growth of the organism. In the case of `O=C(NC(Cn1ccnc1)C(=O)c1ccc(Cl)cc1)c1ccc(-c2ccccc2)cc1F` (stereo not drawn), the minimal inhibitory concentration (MIC) in the data set on Candida albicans [1] is > 64 µg/mL; in the data set on Candida tropicalis, 0.06 µg/mL (≈ 0.134 µM); in the data set with Candida albicans [2] it was > 64 µg/mL; in the data set on Candida albicans [3] it was 0.5 µg/mL (≈ 1.12 µM); in the data set with Candida parapsilosis, 0.125 µg/mL (≈ 0.279 µM); with Nakaseomyces glabratus it was 0.25 µg/mL (≈ 0.558 µM). Besides, the MIC with Candida albicans [4] was 0.06 µg/mL (≈ 0.134 µM); in the data set on Candida albicans [5], > 64 µg/mL; in the data set on Candida albicans [6], > 64 µg/mL; with Candida albicans [7], 32 µg/mL (≈ 71.4 µM).
For the compound `O=C(NC(Cn1ccnc1)C(=O)c1ccccc1)c1ccc(-c2ccccc2)cc1` (stereo not drawn), the minimal inhibitory concentration (MIC) in the data set with Candida albicans [1] is > 64 µg/mL; with Candida tropicalis, 0.06 µg/mL (≈ 0.152 µM); in the data set on Candida albicans [2], 0.5 µg/mL (≈ 1.26 µM); with Candida albicans [3], 0.125 µg/mL (≈ 0.316 µM); in the data set with Candida parapsilosis, 0.125 µg/mL (≈ 0.316 µM); with Nakaseomyces glabratus, 0.25 µg/mL (≈ 0.632 µM). Also, the minimum inhibitory concentration (MIC) in the data set on Candida albicans [4] was 0.06 µg/mL (≈ 0.152 µM); in the data set with Candida albicans [5] it was 2 µg/mL (≈ 5.06 µM); with Candida albicans [6] it was > 64 µg/mL; with Candida albicans [7] it was 1 µg/mL (≈ 2.53 µM).
For the compound `O=C(NC(Cn1ccnc1)C(=O)c1ccc(Cl)cc1)c1ccc(-c2ccccc2)c(F)c1` (stereo not drawn), the minimum inhibitory concentration (MIC) with Candida albicans [1] is > 64 µg/mL; in the data set on Candida tropicalis, 0.06 µg/mL (≈ 0.134 µM); in the data set on Candida albicans [2] it was > 64 µg/mL; in the data set with Candida albicans [3] it was 0.5 µg/mL (≈ 1.12 µM); in the data set on Candida parapsilosis, 1 µg/mL (≈ 2.23 µM); in the data set with Nakaseomyces glabratus, 0.5 µg/mL (≈ 1.12 µM). For the same compound, the MIC with Candida albicans [4] is 0.06 µg/mL (≈ 0.134 µM); in the data set with Candida albicans [5], > 64 µg/mL; with Candida albicans [6], > 64 µg/mL; in the data set with Candida albicans [7], > 64 µg/mL.
As to `Cc1ccc(C(=O)C(Cn2ccnc2)NC(=O)c2ccc(-c3ccccc3)cc2)cc1` (stereo not drawn), the MIC with Candida albicans [1] is > 64 µg/mL; in the data set on Candida tropicalis it was 0.03 µg/mL (≈ 0.0733 µM); in the data set on Candida albicans [2], 16 µg/mL (≈ 39.1 µM); in the data set with Candida albicans [3], 0.125 µg/mL (≈ 0.305 µM); with Candida parapsilosis it was 0.5 µg/mL (≈ 1.22 µM); with Nakaseomyces glabratus it was 0.25 µg/mL (≈ 0.611 µM). The minimal inhibitory concentration (MIC) was 0.06 µg/mL (≈ 0.147 µM) with Candida albicans [4], > 64 µg/mL with Candida albicans [5], > 64 µg/mL with Candida albicans [6] and 32 µg/mL (≈ 78.1 µM) in the data set with Candida albicans [7].
As to `O=C(NC(Cn1ccnc1)C(=O)c1cccc(Cl)c1)c1ccc(-c2ccccc2)cc1` (stereo not drawn), the MIC in the data set with Candida albicans [1] was > 64 µg/mL; in the data set on Candida tropicalis it was 0.03 µg/mL (≈ 0.0698 µM); with Candida albicans [2], 1 µg/mL (≈ 2.33 µM); in the data set on Candida albicans [3] it was 0.06 µg/mL (≈ 0.14 µM); in the data set on Candida parapsilosis, 0.125 µg/mL (≈ 0.291 µM); in the data set on Nakaseomyces glabratus, 0.125 µg/mL (≈ 0.291 µM). The minimum inhibitory concentration (MIC) in the data set on Candida albicans [4] was 0.03 µg/mL (≈ 0.0698 µM); in the data set with Candida albicans [5], 4 µg/mL (≈ 9.3 µM); in the data set on Candida albicans [6], > 64 µg/mL; in the data set with Candida albicans [7] it was 4 µg/mL (≈ 9.3 µM). Further, the viability at 24 h, 2 µM in data set [8] is 97.2%. Also, the viability at 24 h, 10 µM in [9] was found to be 96.3%. The viability at 24 h, 0.4 µM in [10] came out at 97.4%. Further, the viability at 24 h, 0.08 µM in data set [11] came out at 100%.
Take `O=C(NC(Cn1ccnc1)C(=O)c1ccccc1F)c1ccc(-c2ccccc2)cc1` (stereo not drawn): the MIC in the data set with Candida albicans [1] was determined as 8 µg/mL (≈ 19.3 µM); with Candida tropicalis it was 1 µg/mL (≈ 2.42 µM); in the data set with Candida albicans [2], 0.25 µg/mL (≈ 0.605 µM); in the data set with Candida albicans [3], 0.125 µg/mL (≈ 0.302 µM); with Candida parapsilosis, 0.125 µg/mL (≈ 0.302 µM); in the data set on Nakaseomyces glabratus it was 2 µg/mL (≈ 4.84 µM). The MIC in the data set with Candida albicans [4] is 0.125 µg/mL (≈ 0.302 µM); with Candida albicans [5] it was 0.5 µg/mL (≈ 1.21 µM); in the data set on Candida albicans [6] it was 1 µg/mL (≈ 2.42 µM); in the data set with Candida albicans [7], < 0.125 µg/mL. Besides, the viability at 24 h, 2 µM in data set [8] stood at 100%. For the same compound, the viability at 24 h, 10 µM in data set [9] amounted to 100%. The viability at 24 h, 0.4 µM in data set [10] was found to be 100%. In addition, the viability at 24 h, 0.08 µM in data set [11] is 100%.
Consider `CCC(C)n1ncn(-c2ccc(N3CCN(c4ccc(OCC5COC(Cn6cncn6)(c6ccc(Cl)cc6Cl)O5)cc4)CC3)cc2)c1=O` (stereo not drawn) [ITRACONAZOLE], for which the MIC was 0.25 µg/mL (≈ 0.354 µM) with Candida albicans [1]; 0.03 µg/mL (≈ 0.0425 µM) in the data set with Candida tropicalis; > 64 µg/mL with Candida albicans [2]; 0.03 µg/mL (≈ 0.0425 µM) in the data set on Candida albicans [3]; 0.125 µg/mL (≈ 0.177 µM) in the data set on Candida parapsilosis; 0.125 µg/mL (≈ 0.177 µM) in the data set on Nakaseomyces glabratus. The MIC was 0.03 µg/mL (≈ 0.0425 µM) in the data set on Candida albicans [4], > 64 µg/mL in the data set on Candida albicans [5], 0.25 µg/mL (≈ 0.354 µM) in the data set with Candida albicans [6] and > 64 µg/mL in the data set with Candida albicans [7].
